DDE Tn6 FP inh: DD(E)-Tn6 binding inhibition, primary FP screen. inhibition, % at 8.3 µM. 0.21% of 370,000 active. Fibrin DD(E) TRITC-Tn6 fluorescence polarization displacement. P02675. AID 720509;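 active = inhibition above a per-campaign cutoff: mean of compounds within control limits plus 3 SD, cut at about 15% in these data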;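 note: 0% = median of all compound wells on the plate and 100% = blocking peptide control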
PLCg1 inh: PLC-gamma1 (human) inhibition, primary screen; 0.84% of 370,000 active; purified PLC-gamma1, fluorogenic substrate, fluorescence; inhibition, % at 12.2 µM; P19174
ADAM17 inh: inhibits human ADAM17; AID 720648; inhibition, % at 6.95 µM; 0.83% of 370,000 active; P78536; recombinant ADAM17, EDANS/DABCYL FRET peptide cleavage;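 active = inhibition above the mean of compounds lying between control limits plus 3 SD, set per campaign, cut at about 8.5% in these data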;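 note: 0% = DMSO-only wells as the low control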
PLCb3 inh: blocks human PLC-beta3 enzyme activity; 0.18% of 370,000 active; inhibition, % at 12.2 µM; Purified PLC-beta3, fluorogenic substrate, fluorescence; in the data active = inhibition above about 11%;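 note: 0% = median of compound wells on plate and 100% = full blocker control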
Target sequence (Q01970 whole entry, looked up): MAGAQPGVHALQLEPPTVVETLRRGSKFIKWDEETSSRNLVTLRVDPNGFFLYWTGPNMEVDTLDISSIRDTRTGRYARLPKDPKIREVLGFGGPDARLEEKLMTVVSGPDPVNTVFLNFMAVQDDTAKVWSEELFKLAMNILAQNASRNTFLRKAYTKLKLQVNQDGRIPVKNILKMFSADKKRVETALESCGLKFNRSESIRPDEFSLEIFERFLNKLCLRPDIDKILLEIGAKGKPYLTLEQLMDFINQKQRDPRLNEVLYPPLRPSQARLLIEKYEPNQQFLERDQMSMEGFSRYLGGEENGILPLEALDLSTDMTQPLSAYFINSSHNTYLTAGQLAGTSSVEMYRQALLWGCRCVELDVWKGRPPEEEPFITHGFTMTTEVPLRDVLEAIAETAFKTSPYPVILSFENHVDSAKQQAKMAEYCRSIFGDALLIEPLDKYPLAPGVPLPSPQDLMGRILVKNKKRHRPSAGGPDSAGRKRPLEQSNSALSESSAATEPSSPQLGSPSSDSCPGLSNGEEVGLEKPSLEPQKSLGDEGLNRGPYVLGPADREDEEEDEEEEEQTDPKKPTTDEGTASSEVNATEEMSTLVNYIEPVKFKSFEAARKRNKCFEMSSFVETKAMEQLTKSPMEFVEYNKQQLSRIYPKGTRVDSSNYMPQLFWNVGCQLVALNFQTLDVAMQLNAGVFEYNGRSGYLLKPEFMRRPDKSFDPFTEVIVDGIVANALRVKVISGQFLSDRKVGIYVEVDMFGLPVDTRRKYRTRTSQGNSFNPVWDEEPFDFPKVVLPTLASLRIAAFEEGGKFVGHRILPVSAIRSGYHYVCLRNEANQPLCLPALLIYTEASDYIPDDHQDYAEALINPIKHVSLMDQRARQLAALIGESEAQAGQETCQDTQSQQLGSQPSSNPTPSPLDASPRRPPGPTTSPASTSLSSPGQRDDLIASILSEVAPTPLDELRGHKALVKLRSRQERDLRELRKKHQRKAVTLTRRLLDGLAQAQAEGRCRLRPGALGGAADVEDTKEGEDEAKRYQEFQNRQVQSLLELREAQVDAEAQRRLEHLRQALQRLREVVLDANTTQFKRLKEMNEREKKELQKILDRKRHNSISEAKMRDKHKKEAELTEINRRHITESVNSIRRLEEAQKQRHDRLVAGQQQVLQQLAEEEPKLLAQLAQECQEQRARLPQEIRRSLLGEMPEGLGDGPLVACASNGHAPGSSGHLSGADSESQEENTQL
ADAM10 inh: inhibitors of human ADAM10; O14672; recombinant ADAM10, EDANS/DABCYL FRET peptide cleavage, 3 h; inhibition, % at 7 µM; 0.62% of 370,000 active; AID 720582;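 active = inhibition above a per-campaign cutoff equal to the mean of compounds falling between control-based bounds plus 3 SD, cut at about 20% in these data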;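 note: 0% = DMSO wells while the 100% control is not disclosed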
Tn7 DDE FP: inhibitors of Tn7 peptide binding to human fibrin DD(E); AID 720508; inhibition, % at 8.3 µM; FP displacement of FITC-Tn7 peptide from fibrin DD(E); 0% = median of compound wells per plate; 0.13% of 370,000 active; P02675;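 active = inhibition above the mean of compounds falling within the control limits plus 3 SD of them, cut at about 14% in these data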;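 note: 0% = plate median of compound wells and 100% = 10 µM Aha-Tn7 peptide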
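System: human fibrin DD(E); quantity: Fibrin-DD(E) at 2 µM final; also added: fluorescent Tn7 probe at 0.1 µM; compound dosing: single nominal test concentration of 8.3 µM per compound; schedule: 10 min preincubation, 3 h with tracer, room temperature; detection: fluorescence polarization of the labelled Tn7 tracer; repeats: one replicate per compound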
PLCg1 ctr: counter-screen for PLC-beta3 inhibitors: inhibitors of human PLC-gamma1; shares compounds with PLCg1 inh; purified PLC-gamma1, fluorogenic substrate, fluorescence; inhibition, % at 12.3 µM; 3.1% of 3,300 active; AID 743258
PLCb3 confirm: human PLC-beta3 inhibition, confirmation; 1% of 3,300 active; AID 743261; purified PLC-beta3, fluorogenic substrate fluorescence; inhibition, % at 12.3 µM; shares compounds with PLCg1 inh; in the data active = inhibition above about 11%
Active calls of the source: *; . = no result given. An excerpt weighted towards active compounds, which were near 2.3% of everything screened. Cut-off read from the data, not from the text of the source, unless noted: active = inhibition above about 9.5%; inactive = the rest.

SMILES	DDE Tn6 FP inh	PLCg1 inh	ADAM17 inh	PLCb3 inh	ADAM10 inh	Tn7 DDE FP	PLCg1 ctr	PLCb3 confirm
O=C1NC(=O)c2cc(Oc3ccc([N+](=O)[O-])cc3)ccc21	-0.6	11.2*	1.5	10.7*	4.0	-8.7	-4.8	-1.6
O=c1cc(-c2ccccc2)nc(SCCOc2ccccc2Cl)[nH]1	-4.4	11.6*	4.2	0.2	12.7	-5.5	-2.8	-10.3
CNC(=O)[C@@H]1CC=C[C@@H]2CCN(c3ccccc3)C(=O)[C@@H]21	3.3	1.4	-1.4	1.9	2.1	-2.8	.	.
O=C(c1ccccc1C(F)(F)F)N1CCC(Oc2cccnc2)CC1	-7.2	-1.3	-1.1	-1.3	5.1	-4.5	.	.
CCOC(=O)CC[C@@]1(C(=O)OCC)C[C@@H](CC(=O)NCc2cccs2)C(=O)N2CCCC=C21	-5.3	-1.1	-1.7	-0.3	-6.5	-0.7	.	.
O=C(Nc1ccc(F)cc1)OC[C@@H]1CSCCS(=O)(=O)N1	3.7	2.2	-4.3	1.7	-15.4	4.1	.	.
COc1ccc(OC)c(NC(=O)CCNS(=O)(=O)c2ccc3c(c2)oc(=O)n3C)c1	-1.4	5.8	7.0	12.4*	7.5	7.1	-3.1	-1.8
Cc1cc(C)cc(NC(=S)N2CCN(c3ccccn3)CC2)c1	7.0	-6.2	-4.9	2.4	-8.5	3.0	.	.
CC(C)(NS(=O)(=O)OCC(Cl)(Cl)Cl)c1ccccc1	4.4	3.1	1.1	4.8	4.6	-4.8	.	.
CCCCCC(=O)NC1CCCCN(Cc2ccc(C)cc2)C1=O (centres undefined)	0.3	-1.5	-5.7	-0.1	-3.3	5.7	.	.
CCCC(=O)NCc1ccc2c(c1)cc(C)n2C	4.0	-31.4	-6.4	-44.7	-30.8	-0.4	.	.
CCCOc1ccc(Oc2cc(C)nc(SC)n2)nn1	-2.8	6.5	2.8	13.2*	4.4	-4.7	-8.2	-1.8
O=C(O)c1ccccc1-c1nc2ccccc2c(=O)[nH]1	1.1	9.9*	4.7	6.3	7.6	-2.3	1.6	0.4
COc1cccc(C(=O)NC2CC3CCCC(C2)N3CC(=O)Nc2ccc(N(C)C)cc2)c1 (centres undefined)	4.5	10.7*	4.8	5.5	2.3	-0.5	-3.7	0.3
CC(=O)OC1CCC2(C)C(=CCC3C2CCC2(C)C3CC3OC4(CCC(C)CN4)C(C)C32)C1 (centres undefined)	0.5	10.8*	5.3	8.4	-1.7	3.5	-1.8	-1.5
Cc1ccc(C)c(Cn2c(C(C)O)nc3ccccc32)c1 (centres undefined)	4.1	10.5*	1.5	2.4	2.5	7.5	-1.0	2.8
COc1ccc(CC(=O)NCC2CCCN(Cc3cc(OC)cc(OC)c3)C2)cc1 (centres undefined)	0.3	13.0*	7.8	0.9	7.3	-1.8	-5.0	-3.5
c1cc2c(cc1Cn1cnnn1)OCO2	0.0	-4.8	-1.9	-0.3	1.9	-1.1	.	.
O=C(CS(=O)c1ccc(F)cc1)Nc1ccccc1Cl (centres undefined)	5.5	10.0*	-1.6	2.3	9.2	-2.5	6.1	-4.8
O=C(Oc1ccc(C(=S)N2CCOCC2)cc1)c1ccc(Br)cc1	3.0	0.0	0.7	-1.2	3.6	0.0	.	.
CSc1nnc(-c2cc(C)on2)n1-c1ccccc1	-1.8	11.1*	-0.9	-3.3	-9.5	-3.3	0.3	1.9
O=[N+]([O-])c1ccc2c(c1)CCCO[C@]21O[C@H](CCO)C[C@H](O)[C@H]1O	8.3	1.0	1.7	3.3	-0.2	-3.9	.	.
Cn1c(=O)c2c(nc(NCc3cccnc3)n2Cc2cccc(C(F)(F)F)c2)n(C)c1=O	5.7	12.0*	3.9	5.9	6.2	-6.5	-2.0	1.6
COC(=O)[C@]12C[C@H](CC(=O)NCC34CC5CC(CC(C5)C3)C4)C(=O)N(CCc3ccc(OC)c(OC)c3)C1=C[C@H](C(C)(C)C)O[C@@H]2C	-1.4	-0.5	6.0	4.6	15.7	8.6	.	.
CCCCC(=O)N1CCN(C(=O)c2ccc3c(c2)nc(C)n3C2CCCC2)CC1	4.5	6.0	6.2	4.7	9.1	-1.8	.	.
SMILES	DDE Tn6 FP inh	PLCg1 inh	ADAM17 inh	PLCb3 inh	ADAM10 inh	Tn7 DDE FP	PLCg1 ctr	PLCb3 confirm
Cc1cc(C(=O)O)c(CCCN)s1	-0.8	5.9	0.7	11.6*	-0.3	-0.3	-2.2	1.1
CCCC/C=C1/[C@H](c2ccc(Cl)cc2)N(Cc2ccc3c(c2)OCO3)C2=N[C@H](c3ccccc3)CC(=O)N21	14.4	-3.6	0.5	-2.6	-1.2	2.7	.	.
CCOC(=O)Nc1ccc2c(c1)N(CCCN(C)C)c1ccccc1CC2	-9.5	6.5	0.6	-5.9	-5.0	-5.1	.	.
N#CCC[C@@H]1CC[C@]2(CCCN(Cc3ccc(Br)cc3)C2)O1	0.3	9.5*	-7.3	3.0	-6.3	0.3	2.6	4.6
NC1=NC(=O)/C(=C/c2cccs2)S1	0.9	14.7*	-3.1	2.4	-1.3	-1.3	1.5	3.1
Cc1ccc2[nH]c(O)c(N=NC(=O)CCc3ccccc3)c2c1Br	-6.5	9.9*	3.0	4.5	8.4	-0.6	-7.3	-2.2
CNC(=O)C(NC(=O)CNC(=O)c1ccc(Cl)cc1)C(C)(C)C (centres undefined)	1.0	-2.1	-1.1	3.8	-5.5	0.2	.	.
CCOC(=O)CC1C(=O)NCCN1C(=O)c1ccc(Cl)cc1Cl (centres undefined)	-2.3	16.6*	6.3	2.0	-1.2	3.5	-1.9	0.6
Cn1ncc2nc[nH]c(=O)c21	9.7	10.5*	-2.3	0.8	-4.0	-0.3	-4.4	-2.2
CCCCN1CC(=O)N2[C@H](C[C@@]3(C)c4ccccc4N(S(=O)(=O)c4ccccc4)[C@@H]23)C1=O	-3.6	-3.2	-4.0	2.4	-3.3	-2.5	.	.
O=C1NC(=S)N/C1=C/c1cccnc1	4.6	11.3*	0.6	10.1	8.7	4.6	-2.5	-3.0
C(=N/N1CCN(c2ccccc2)CC1)/c1ccco1	0.2	-0.1	-1.5	2.3	0.6	-6.9	.	.
O=C(O)CCC(=O)CCC(=O)c1ccc(Cl)cc1	-1.3	10.6*	1.6	0.9	8.0	-3.6	-4.8	-1.3
